Measured values reported in ChEMBL document CHEMBL4765235, “Discovery of N-[Bis(4-methoxyphenyl)methyl]-4-hydroxy-2-(pyridazin-3-yl)pyrimidine-5-carboxamide (MK-8617), an Orally Active Pan-Inhibitor of Hypoxia-Inducible Factor Prolyl Hydroxylase 1-3 (HIF PHD1-3) for the Treatment of Anemia” (J Med Chem, 2016).
Activity calls are given as the source filed them. The rule behind the calls is not given here.

Columns and labels:
Cytochrome P450 1A2 = target: T1, Cytochrome P450 1A2 (Homo sapiens, UniProt P05177); experiment: Inhibition of CYP1A2 (unknown origin); format: ADME
T1 sequence (P05177 whole entry): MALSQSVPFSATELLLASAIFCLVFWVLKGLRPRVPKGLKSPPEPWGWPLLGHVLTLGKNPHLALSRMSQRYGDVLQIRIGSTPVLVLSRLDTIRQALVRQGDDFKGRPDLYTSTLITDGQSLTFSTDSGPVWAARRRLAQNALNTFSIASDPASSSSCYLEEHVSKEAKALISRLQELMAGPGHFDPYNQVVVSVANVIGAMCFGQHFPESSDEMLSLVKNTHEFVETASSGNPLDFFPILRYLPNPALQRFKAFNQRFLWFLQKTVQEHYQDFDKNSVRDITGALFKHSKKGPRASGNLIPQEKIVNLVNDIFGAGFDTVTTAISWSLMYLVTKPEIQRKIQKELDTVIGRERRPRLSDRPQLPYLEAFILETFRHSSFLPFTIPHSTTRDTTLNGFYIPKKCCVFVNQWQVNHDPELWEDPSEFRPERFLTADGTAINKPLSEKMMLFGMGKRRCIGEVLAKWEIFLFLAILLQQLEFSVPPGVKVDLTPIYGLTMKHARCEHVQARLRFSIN

[1] = Cmax in dog at 1 mg/kg, po or 0.5 mg/kg, iv; format: ADME, organism-based, Canis lupus familiaris; design: dose 1 mg/kg; conditions: in vivo
In short: (§1)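 Single-dose PK at 1 mg/kg po and 0.5 mg/kg iv. Mouse clearance is from blood; dog and rhesus clearance is from plasma. Mouse vehicle, both routes: DMSO:PEG400:water (5:40:55, v/v/v). Dog and monkey iv vehicle: PEG200:12%HPCD:water (30:12:58 v/v/v). Dog and monkey po vehicle: Imwitor:Tween (1:1 w/w).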

[2] = Protein binding in rat plasma assessed as unbound fraction at 2 mg/kg, po or 1 mg/kg, iv; format: ADME, organism-based; conditions: read-out: PPB
[3] = Plasma clearance in rhesus monkey at 1 mg/kg, po or 0.5 mg/kg, iv; format: ADME, organism-based, Macaca mulatta
In short: (§2)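 Dog and rhesus monkey dosed 1 mg/kg po and 0.5 mg/kg iv. The iv vehicle was PEG200:12%HPCD:water (30:12:58 v/v/v); the po vehicle was Imwitor:Tween (1:1 w/w). Clearance was measured in plasma. Protein binding was measured in 100% serum.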

[4] = Drug metabolism in fasted bile-duct cannulated Sprague-Dawley rat bile assessed as oxidation of parent compound causing metabolite formation at 5 mg/kg, po using [3H]-labeled compound measured after 48 hrs; format: ADME, organism-based; conditions: in vivo
[5] = Protein binding in dog plasma assessed as unbound fraction at 1 mg/kg, po or 0.5 mg/kg, iv; format: ADME, organism-based, Canis lupus familiaris; conditions: read-out: PPB
Prolyl hydroxylase EGLN3 = Prolyl hydroxylase EGLN3 (Homo sapiens, UniProt Q9H6Z9); experiment: Inhibition of FLAG-tagged full-length HIF-PHD3 (unknown origin) expressed in baculovirus infected Sf9 cells using 2-oxoglutarate and HIF1alpha biotinyl-DLDLEMLAPYIPMDDDFQL as peptide substrates preincubated for 30 mins followed by substrate addition and measured after 2 hrs by LANCE assay
Prolyl hydroxylase EGLN3, sequence (Q9H6Z9 whole entry): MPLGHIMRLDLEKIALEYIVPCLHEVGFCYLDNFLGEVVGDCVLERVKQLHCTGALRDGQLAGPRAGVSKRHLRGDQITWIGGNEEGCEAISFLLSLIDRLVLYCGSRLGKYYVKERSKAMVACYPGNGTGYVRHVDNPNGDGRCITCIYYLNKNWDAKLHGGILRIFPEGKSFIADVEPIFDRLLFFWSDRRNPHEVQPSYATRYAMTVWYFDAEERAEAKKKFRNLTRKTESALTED

[6] = Drug recovery in fasted bile-duct cannulated Sprague-Dawley rat urine at 5 mg/kg, po using [3H]-labeled compound measured after 48 hrs; format: ADME, organism-based; conditions: in vivo
Cytochrome P450 2D6 = Cytochrome P450 2D6 (Homo sapiens, UniProt P10635); experiment: Inhibition of CYP2D6 (unknown origin); format: ADME
Cytochrome P450 2D6, sequence (P10635 whole entry): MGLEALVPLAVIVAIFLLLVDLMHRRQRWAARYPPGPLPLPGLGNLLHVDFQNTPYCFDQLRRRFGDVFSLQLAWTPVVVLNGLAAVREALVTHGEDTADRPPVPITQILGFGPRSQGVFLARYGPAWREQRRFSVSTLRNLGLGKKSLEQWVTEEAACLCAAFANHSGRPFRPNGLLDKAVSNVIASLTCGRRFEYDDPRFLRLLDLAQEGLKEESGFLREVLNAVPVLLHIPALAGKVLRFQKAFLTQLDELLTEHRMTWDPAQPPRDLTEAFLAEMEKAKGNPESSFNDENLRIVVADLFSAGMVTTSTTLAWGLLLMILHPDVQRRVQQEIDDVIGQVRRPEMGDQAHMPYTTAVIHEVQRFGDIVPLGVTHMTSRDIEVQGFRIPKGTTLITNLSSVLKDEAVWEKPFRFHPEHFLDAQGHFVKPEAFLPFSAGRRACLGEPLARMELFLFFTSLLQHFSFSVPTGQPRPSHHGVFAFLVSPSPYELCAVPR

Mus musculus = species on record: Mus musculus; conditions: C57BL/6, dose 5-15 mg/kg, time 2.0 day
[7] = target: Hypoxia-inducible factor 1-alpha inhibitor (Homo sapiens) (UniProt Q9NWT6); experiment: Inhibition of FIH (unknown origin) using 2-oxoglutarate and biotinyl-SMDESGLPQLTSYDAEVNAPIQGSRNLLQGEELLR CAD peptide as substrate preincubated for 10 mins followed by substrate addition and measured after 1 hr by RapidFire Mass spectrometry
[8] = Half life in rhesus monkey at 1 mg/kg, po or 0.5 mg/kg, iv; format: ADME, organism-based, Macaca mulatta; conditions: in vivo; in short: as §1
[9] = Oral bioavailability in C57BL/6J mouse at 1 mg/kg; format: ADME, organism-based; conditions: in vivo
In short: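 C57BL/6J mice dosed 1 mg/kg po and 0.5 mg/kg iv, both in DMSO:PEG400:water (5:40:55, v/v/v).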

[10] = Blood clearance in C57BL/6J mouse at 1 mg/kg, po or 0.5 mg/kg, iv; format: ADME, organism-based; conditions: whole blood; in short: as §1
[11] = Drug metabolism in dog liver microsomes assessed as O-demethylated metabolite formation; format: ADME, Canis lupus familiaris, Microsome
Cytochrome P450 3A4 = Cytochrome P450 3A4 (Homo sapiens, UniProt P08684); experiment: Inhibition of CYP3A4 (unknown origin); format: ADME
Cytochrome P450 3A4, sequence (P08684 whole entry): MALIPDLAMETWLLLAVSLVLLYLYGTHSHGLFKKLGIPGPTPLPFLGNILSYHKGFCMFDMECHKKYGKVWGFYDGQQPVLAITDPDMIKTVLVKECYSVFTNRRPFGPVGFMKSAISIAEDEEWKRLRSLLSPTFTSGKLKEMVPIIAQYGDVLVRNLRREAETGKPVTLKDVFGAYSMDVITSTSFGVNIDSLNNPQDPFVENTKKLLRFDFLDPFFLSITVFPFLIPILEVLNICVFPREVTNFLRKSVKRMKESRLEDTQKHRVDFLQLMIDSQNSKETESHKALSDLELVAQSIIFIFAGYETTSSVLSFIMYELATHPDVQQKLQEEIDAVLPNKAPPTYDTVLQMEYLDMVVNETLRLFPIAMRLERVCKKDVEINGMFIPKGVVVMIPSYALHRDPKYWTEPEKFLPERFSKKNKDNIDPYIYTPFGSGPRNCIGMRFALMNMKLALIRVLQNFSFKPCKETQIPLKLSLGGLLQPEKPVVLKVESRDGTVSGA

[12] = Half life in C57BL/6J mouse at 1 mg/kg, po or 0.5 mg/kg, iv; format: ADME, organism-based; conditions: in vivo; in short: as §1
[13] = Cmax in rat at 2 mg/kg, po or 1 mg/kg, iv; format: ADME, organism-based; design: dose 2 mg/kg; conditions: in vivo
Cytochrome P450 2C8 = target: T2, Cytochrome P450 2C8 (Homo sapiens, UniProt P10632); experiment: Reversible inhibition of CYP2C8 (unknown origin); format: ADME
T2 sequence (P10632 whole entry): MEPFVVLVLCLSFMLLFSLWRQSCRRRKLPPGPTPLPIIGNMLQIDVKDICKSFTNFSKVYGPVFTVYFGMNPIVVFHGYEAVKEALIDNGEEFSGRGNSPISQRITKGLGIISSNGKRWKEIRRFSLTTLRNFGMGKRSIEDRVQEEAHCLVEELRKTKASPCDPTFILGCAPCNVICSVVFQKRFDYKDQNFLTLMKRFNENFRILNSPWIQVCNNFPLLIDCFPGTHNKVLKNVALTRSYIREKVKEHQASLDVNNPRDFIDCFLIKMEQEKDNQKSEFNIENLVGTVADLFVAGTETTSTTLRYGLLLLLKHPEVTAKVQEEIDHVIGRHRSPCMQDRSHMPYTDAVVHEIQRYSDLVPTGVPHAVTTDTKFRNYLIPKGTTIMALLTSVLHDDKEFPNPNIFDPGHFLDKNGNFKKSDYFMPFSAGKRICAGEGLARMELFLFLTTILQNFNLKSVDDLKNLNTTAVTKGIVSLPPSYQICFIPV

[14] = In vivo inhibition of HIF-PHD2 in iv dosed C57BL/6 mouse assessed as minimum effective dose causing increase in serum erythropoietin levels measured after 4 hrs; format: functional; conditions: C57BL/6, iv, read-out: MED
In short: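 Mouse pharmacodynamic EPO assay (MoPED). Compound dosed iv; serum EPO measured 4 hr after dosing and reported in pg/mL. Minimum effective dose is the lowest dose giving EPO elevation.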

[15] = Oral bioavailability in rhesus monkey at 1 mg/kg; format: ADME, organism-based, Macaca mulatta; conditions: in vivo; in short: as §2
[16] = Cmax in C57BL/6J mouse at 1 mg/kg, po or 0.5 mg/kg, iv; format: ADME, organism-based; design: dose 1 mg/kg; conditions: in vivo; in short: as §1
Rattus norvegicus = species on record: Rattus norvegicus; conditions: Sprague-Dawley, dose 5-15 mg/kg
[17] = Metabolic stability in dog liver microsomes assessed as metabolic turnover at 10 uM measured after 60 mins in presence of NADPH; format: ADME, Canis lupus familiaris, Microsome; conditions: read-out: Drug metabolism
In short: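 Tritiated compound incubated with liver microsomes with NADPH added; metabolic turnover monitored.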

[18] = Drug metabolism in monkey liver microsomes assessed as O-demethylated metabolite formation; format: ADME, Macaca mulatta, Microsome; conditions: rhesus monkey

IC50 (Cytochrome P450 1A2): > 60 µM
Cmax [1]: 18 µM
fraction unbound [2]: 0.006
clearance [3]: 0.15 mL/min/kg
Drug metabolism [4]: Metabolite_Detected
fraction unbound [5]: 0.01
IC50 (Prolyl hydroxylase EGLN3): 0.014 µM
Drug recovery [6]: 26%
IC50 (Cytochrome P450 2D6): > 60 µM
IC50 [7]: 18 µM
half-life [8]: 10 h
bioavailability [9]: 6.3%
clearance [10]: 0.13 mL/min/kg
Drug metabolism [11]: Metabolite_Detected
IC50 (Cytochrome P450 3A4): > 60 µM
half-life [12]: 11 h
Cmax [13]: 11 µM
IC50 (Cytochrome P450 2C8): 1.6 µM
bioavailability [15]: 52%
Cmax [16]: 8.4 µM
metabolised at 1 h, 10 µM [17]: < 10%
Drug metabolism [18]: Metabolite_Detected
Compound: COc1ccc(C(NC(=O)c2cnc(-c3cccnn3)nc2O)c2ccc(OC)cc2)cc1
inhibition (Mus musculus): Active
minimal effective dose [14]: 1.5 mg/kg
inhibition (Rattus norvegicus): Active
